# From ChEMBL document CHEMBL3997766, “Synthesis and pre-clinical studies of new amino-acid ester thiazolide prodrugs” (Eur J Med Chem, 2017)
# How the values were obtained:
# Assay type in all cases: ADME, organism-based
# Conditions in all cases: in vivo
# Rattus norvegicus [1] = experiment: Drug level in Sprague-Dawley rat treated with RM5064 at 6.4 mg/kg, iv measured at 0.25 to 1 hrs post dose
# Rattus norvegicus [2] = experiment: Drug level in Sprague-Dawley rat treated with RM5038 at 6.4 mg/kg, iv measured at 0.25 to 1 hrs post dose
# Rattus norvegicus [3] = experiment: Tmax in Sprague-Dawley rat assessed as RM4848-glucuronide level in plasma at 30 mg/kg, po administered as single dose
# Summary of the method: (§1)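 Rats in groups of three got a single oral dose (30 mg/kg) or a single intravenous injection (6 mg/kg). Serial blood samples were taken at 5, 10, 15 and 30 min and at 1, 2, 4, 8, 23 and 24 h post-dose for plasma drug and glucuronide levels. Bioavailability came from oral versus intravenous AUC after dose correction to 30 mg/kg.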
# Rattus norvegicus [4] = experiment: Cmax in Sprague-Dawley rat assessed as RM-4848-glucuronide level at 6 mg/kg, iv administered as single dose; parameters: dose 6 mg/kg, route intravenous
# Summary of the method: (§2)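 Rats in groups of three received one compound as a single oral dose (30 mg/kg) or a single intravenous injection (6 mg/kg), with four compounds studied separately. Serial blood samples were drawn at 5, 10, 15 and 30 min and at 1, 2, 4, 8, 23 and 24 h post-dose. Plasma parent drug and metabolites were quantified and PK parameters were derived.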
# Rattus norvegicus [5] = experiment: AUC (0 to t) in Sprague-Dawley rat assessed as RM-4848-glucuronide level in plasma at 30 mg/kg, po administered as single dose; summary of the method: as §2
# Rattus norvegicus [6] = experiment: Elimination half life in Sprague-Dawley rat assessed as RM-4848 level in plasma at 6.2 mg/kg, iv
# Rattus norvegicus [7] = experiment: Tmax in Sprague-Dawley rat assessed as RM-4848 level in plasma at 6.2 mg/kg, iv; summary of the method: as §1
# Rattus norvegicus [8] = experiment: AUC (0 to t) in Sprague-Dawley rat assessed as RM-4848-glucuronide level at 6 mg/kg, iv administered as single dose; summary of the method: as §2
# Rattus norvegicus [9] = experiment: Elimination half life in Sprague-Dawley rat assessed as RM-4848-glucuronide level at 6.2 mg/kg, iv
# Rattus norvegicus [10] = experiment: AUC (0 to t) in Sprague-Dawley rat assessed as RM-4848 level in plasma at 30 mg/kg, po administered as single dose; summary of the method: as §2
# Plasma [11] = experiment: Drug metabolism in Sprague-Dawley rat assessed as RM-4848 formation in plasma at 30 mg/kg, po administered as single dose measured at 0.083 to 4 hrs post dose; summary of the method: as §2
# Rattus norvegicus [12] = experiment: Elimination half life in Sprague-Dawley rat assessed as RM-4848 level in plasma at 30 mg/kg, po administered as single dose; summary of the method: as §2
# Plasma [13] = experiment: Drug metabolism in Sprague-Dawley rat assessed as RM-4848-glucuronide formation in plasma at 30 mg/kg, po administered as single dose; summary of the method: as §2
# Rattus norvegicus [14] = experiment: Cmax in Sprague-Dawley rat assessed as RM-4848 level in plasma at 6 mg/kg, iv administered as single dose; parameters: dose 6 mg/kg, route intravenous; summary of the method: as §2
# Rattus norvegicus [15] = experiment: Cmax in Sprague-Dawley rat assessed as RM-4848-glucuronide level in plasma at 30 mg/kg, po administered as single dose; parameters: dose 30 mg/kg, route oral; summary of the method: as §2
# Rattus norvegicus [16] = experiment: AUC (0 to t) in Sprague-Dawley rat assessed as RM-4848 level in plasma at 6 mg/kg, iv administered as single dose; summary of the method: as §2
# Rattus norvegicus [17] = experiment: Cmax in Sprague-Dawley rat assessed as RM-4848 level in plasma at 30 mg/kg, po administered as single dose; parameters: dose 30 mg/kg, route oral; summary of the method: as §2
# Rattus norvegicus [18] = experiment: Tmax in Sprague-Dawley rat assessed as RM-4848-glucuronide level in plasma at 6.2 mg/kg, iv; summary of the method: as §1
# Rattus norvegicus [19] = experiment: Elimination half life in Sprague-Dawley rat assessed as RM-4848-glucuronide level at 30 mg/kg, po administered as single dose; summary of the method: as §2
# Plasma [20] = experiment: Drug metabolism in Sprague-Dawley rat assessed as RM-4848-glucuronide formation in plasma at 6.2 mg/kg, iv at 0.083 hrs post dose
# Rattus norvegicus [21] = experiment: Oral bioavailability in Sprague-Dawley rat assessed as RM-4848 level in plasma at 30 mg/kg administered as single dose
# Summary of the method: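 Groups of three rats received a single oral dose (30 mg/kg) or intravenous dose (6 mg/kg), with serial blood sampling from 5 min to 24 h. Absolute bioavailability came from the AUC after oral versus intravenous dosing, with the AUC corrected for dose to 30 mg/kg.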
# Plasma [22] = experiment: Drug level in Sprague-Dawley rat plasma treated with RM5064 at 30 mg/kg, po administered as single dose; summary of the method: as §2
# Plasma [23] = experiment: Drug level in Sprague-Dawley rat plasma treated with RM5038 at 6 mg/kg, iv administered as single dose; summary of the method: as §2
# Plasma [24] = experiment: Drug metabolism in Sprague-Dawley rat assessed as RM4848-glucuronide formation in plasma at 30 mg/kg, po measured at 0.25 to 0.5 post dose; summary of the method: as §2
# Plasma [25] = experiment: Drug metabolism in Sprague-Dawley rat assessed as RM-4848 formation in plasma at 6.4 mg/kg, iv measured at 1 to 4 hrs post dose
# Plasma [26] = experiment: Drug metabolism in Sprague-Dawley rat assessed as RM-4848 formation in plasma at 30 mg/kg, po measured at 0.25 to 0.5 post dose; summary of the method: as §2
# Rattus norvegicus [27] = experiment: Drug metabolism in Sprague-Dawley rat assessed as RM-4848-glucuronide formation at 6.4 mg/kg, iv measured at 0.25 to 1 hrs post dose
# Plasma [28] = experiment: Drug metabolism in Sprague-Dawley rat assessed as RM-4848-glucuronide formation in plasma at 6 mg/kg, iv administered as single dose; summary of the method: as §2
# Rattus norvegicus [29] = experiment: Tmax in Sprague-Dawley rat assessed as RM-4848-glucuronide level in plasma at 30 mg/kg, po administered as single dose; summary of the method: as §1
# Rattus norvegicus [30] = experiment: Elimination half life in Sprague-Dawley rat assessed as RM-4848 level in plasma at 6.4 mg/kg, iv
# Rattus norvegicus [31] = experiment: Elimination half life in Sprague-Dawley rat assessed as RM-4848-glucuronide level at 6.4 mg/kg, iv
# Rattus norvegicus [32] = experiment: Tmax in Sprague-Dawley rat assessed as RM-4848-glucuronide formation at 6.4 mg/kg, iv; summary of the method: as §1
Drug metabolism (Rattus norvegicus [1]),Drug metabolism (Rattus norvegicus [2]),Cmax (Rattus norvegicus [4]),AUCt (Rattus norvegicus [5]),AUCt (Rattus norvegicus [8]),AUCt (Rattus norvegicus [10]),beta t1/2 (Rattus norvegicus [12]),Cmax (Rattus norvegicus [14]),Cmax (Rattus norvegicus [15]),AUCt (Rattus norvegicus [16]),Cmax (Rattus norvegicus [17]),beta t1/2 (Rattus norvegicus [19]),F (Rattus norvegicus [21]),other results,SMILES
Metabolite_Detected,Metabolite_Detected,,,,,,,,,,,,,O=C(Nc1ncc(Cl)s1)c1ccccc1O
,,5570 ng/mL,19400 ng·h/mL,7610 ng·h/mL,715 ng·h/mL,84 to 156 min,2650 ng/mL,7290 ng/mL,631 ng·h/mL,622 ng/mL,206 min,23%,Tmax (Rattus norvegicus [3]): 30 min; beta t1/2 (Rattus norvegicus [6]): 54.6 min; Tmax (Rattus norvegicus [7]): 4.98 min; beta t1/2 (Rattus norvegicus [9]): 189 min; Drug metabolism (Plasma [11]): Metabolite_Detected; Drug metabolism (Plasma [13]): Metabolite_Detected; Tmax (Rattus norvegicus [18]): 15 to 30 min; Drug metabolism (Plasma [20]): Metabolite_Detected,CC(C)(C)[C@H](N)C(=O)Oc1ccccc1C(=O)Nc1ncc(Cl)s1.Cl
Metabolite_Detected,Metabolite_Detected,,,,,,,,,,,,Drug metabolism (Plasma [22]): Metabolite_Detected; Drug metabolism (Plasma [23]): Metabolite_Detected,O=C(Nc1ncc(Cl)s1)c1ccccc1O[C@@H]1O[C@H](C(=O)O)[C@@H](O)[C@H](O)[C@H]1O
,,17300 ng/mL,10040 ng·h/mL,19400 ng·h/mL,130 ng·h/mL,180 min,9980 ng/mL,2080 ng/mL,3480 ng·h/mL,101 ng/mL,368 min,1%,Drug metabolism (Plasma [24]): Metabolite_Detected; Drug metabolism (Plasma [25]): Metabolite_Detected; Drug metabolism (Plasma [26]): Metabolite_Detected; Drug metabolism (Rattus norvegicus [27]): Metabolite_Detected; Drug metabolism (Plasma [28]): Metabolite_Detected; Tmax (Rattus norvegicus [29]): 15 to 30 min; beta t1/2 (Rattus norvegicus [30]): 40.2 min; beta t1/2 (Rattus norvegicus [31]): 150 to 192 min; Tmax (Rattus norvegicus [32]): 15 to 60 min,CC(=O)Oc1ccccc1C(=O)Nc1ncc(Cl)s1
